Only some compounds are listed: those with a hit (about 3.4% of all), similar ones and a draw of the others.
TAAR1 antagonist: human TAAR1 antagonists, primary screen, Fluo-8 calcium fluorescence, CHO RD-HGA16 cells. Trace amine-associated receptor 1 (Homo sapiens), Q96RJ0. antagonist. inhibition, % at 3 µM. 360,000 tested, 1.5% active;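 active = inhibition above a per-plate cutoff, the mean inhibition of test compounds on that plate plus 3 SD, cut at about 49% in these data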;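 note: 0% = DMSO plus EC80 beta-PEA response and 100% = DMSO alone without agonist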
Target sequence (Q96RJ0 whole entry, looked up): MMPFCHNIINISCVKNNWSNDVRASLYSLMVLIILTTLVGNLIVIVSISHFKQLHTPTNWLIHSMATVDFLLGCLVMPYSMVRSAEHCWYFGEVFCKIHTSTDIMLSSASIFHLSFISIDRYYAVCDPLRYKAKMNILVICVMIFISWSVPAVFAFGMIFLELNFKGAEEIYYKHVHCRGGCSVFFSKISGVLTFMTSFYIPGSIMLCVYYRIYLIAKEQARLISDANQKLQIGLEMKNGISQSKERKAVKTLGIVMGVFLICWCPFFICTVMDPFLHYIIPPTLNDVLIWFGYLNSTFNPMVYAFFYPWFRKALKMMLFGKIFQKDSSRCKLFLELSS
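Material: CHO RD-HGA16 cells bearing hTAAR1; compound dosing: one-point dosing, 3 µM nominal final; schedule: dye loading 75 min at 37 °C, then 30 min room temperature; measured by: calcium fluorescence with Fluo-8; control set: vehicle and agonist controls; replication: n of 1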
CHRM1 antagonist: human M1 muscarinic receptor antagonists, primary screen, CHO-K1 cells, Fluo-8 calcium fluorescence, 1536-well; Muscarinic acetylcholine receptor M1 (Homo sapiens), P11229; CHO-K1 hM1, ACh EC80 antagonist; inhibition, % at 3 µM; 360,000 tested, 1.3% active;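 active = percent inhibition above its own plate's cutoff, namely the mean of that plate's compound wells plus 3 SD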;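 note: peak over basal fluorescence ratio during 140 s after agonist addition; 0% = ACh EC80 plus DMSO and 100% = DMSO alone without agonist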
M1 ag: human M1 muscarinic receptor agonists, primary screen, Fluo-8 calcium fluorescence, CHO-K1 cells, HTS. Muscarinic acetylcholine receptor M1 (Homo sapiens), P11229. CHO-K1 hM1, agonist mode; 0% DMSO, 100% acetylcholine EC100. activation, % at 3 µM. 360,000 tested, 0.33% active;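 active = activation above the run's mean compound activation plus 3 SD, cut at about 16% in these data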;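 note: peak over basal fluorescence ratio within a 140 s kinetic read after compound addition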
TAAR1 agonist: human TAAR1 agonists, primary screen, Fluo-8 calcium fluorescence, CHO RD-HGA16 cells | vehicle wells 0%, saturating PEA agonist 100% | 360,000 tested, 0.99% active | Trace amine-associated receptor 1 (Homo sapiens), Q96RJ0 | activation, % at 3 µM;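 active = activation above the mean activation of all test compounds in the run plus 3 SD, cut at about 38% in these data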
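Assay system – CHO-derived RD-HGA16 cells with stable Gα16 and human TAAR1 · Compound dosing – one-point dosing at 3 µM (nominal) · Incubation – 17-24 h seeding, 75 min 37 °C dye, 30 min RT · Measured by – kinetic Fluo-8 calcium fluorescence · Control set – DMSO vehicle as 0%, PEA at EC100 as 100% · Repeats – single well for each compound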
CHRM1 PAM: human M1 muscarinic receptor positive allosteric modulators, primary screen, CHO-K1 cells, Fluo-8 calcium fluorescence, 1536-well. Muscarinic acetylcholine receptor M1 (Homo sapiens), P11229. 360,000 tested, 0.088% active. AID 588819, 2011. CHO-K1 hM1, ACh EC20; 0% = ACh EC20, 100% = maximal ACh. activation, % at 3 µM; in the data active = activation above about 19%, passing the limit was not always enough
TAAR1 nonsel count: nonselective antagonists in TAAR1 counter-screen cells, counter-screen for hTAAR1 antagonist project, cell-based, fluorescence, calcium; AID 651780, 2012; counterscreen cell line, antagonist mode; 2,400 tested, 77% active; shares compounds with TAAR1 antagonist; inhibition, % at 3 µM; in the data active = inhibition above about 22%;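 note: CHO-Ga16 host cells stimulated with ATP at an EC80 level; 0% = agonist EC80 plus vehicle and 100% = vehicle without agonist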
TAAR1 antag conf: human TAAR1 antagonists, retest of hits, confirmation, cell-based, fluorescence; shares compounds with TAAR1 antagonist; TAAR1-expressing cells, fluorescence antagonist read-out; inhibition, % at 3 µM; 2,400 tested, 40% active; AID 651785, 2012; in the data active = inhibition above about 49%;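 note: CHO-Ga16 host cells challenged with agonist PEA near its EC80; 0% = agonist at EC80 plus vehicle and 100% = vehicle with no agonist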
Ga16 nonsel ag: calcium activation in Ga16-expressing cells, counter-screen for TAAR1 antagonist project, cell-based, fluorescence. shares compounds with TAAR1 antagonist. AID 651953, 2012. 2,400 tested, 18% active. agonist counterscreen. activation, % at 3 µM; in the data active = activation above about 12%;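 note: 0% = vehicle wells and 100% = saturating stimulus response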
TAAR1 ag counter: TAAR1 activation by candidate antagonists – cell-based, fluorescence, counter-screen for TAAR1 antagonist project. shares compounds with TAAR1 antagonist. 2,400 tested, 2% active. activation, % at 3 µM. hTAAR1 cell line, agonist mode; in the data active = activation above about 37%;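 note: CHO cells stably expressing TAAR1 with calcium dye readout; 0% = DMSO vehicle and 100% = full agonist response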
* = called active by the depositor.

`O=C(CCC(=O)c1cccs1)NCCc1ccc(F)cc1` gave TAAR1 antagonist 66*, CHRM1 antagonist -4, M1 ag -4, TAAR1 agonist 32, CHRM1 PAM -2, TAAR1 nonsel count 9, TAAR1 antag conf 80*, Ga16 nonsel ag 1 and TAAR1 ag counter 54*.
NC(=O)CSc1nnc(-c2cc3ccccc3o2)n1Cc1ccccc1 was read as TAAR1 antagonist 4, CHRM1 antagonist -15, M1 ag 0, TAAR1 agonist 9 and CHRM1 PAM 1.
For COc1ccc(CNC(=O)C(c2ccc(C)cc2)N(Cc2cccs2)C(=O)c2ccc3c(c2)OCCO3)cc1 (stereo unspecified) the results were TAAR1 antagonist 66*, CHRM1 antagonist 18, M1 ag 3, TAAR1 agonist 23, CHRM1 PAM -12, TAAR1 nonsel count 31*, TAAR1 antag conf 52*, Ga16 nonsel ag 15* and TAAR1 ag counter 17.
C=CCN=C1NC(c2ccccc2C(F)(F)F)C(C(=O)OC)=C(C)N1Cc1ccccc1C(F)(F)F (stereo unspecified) was read as TAAR1 antagonist -10 and TAAR1 agonist -2.
`Cc1ccc2nc(-c3ccc(Cl)cc3)c(Cc3ccsc3)n2c1` gave TAAR1 antagonist -6 and TAAR1 agonist -1.
For CN(C)c1nc(Nc2ccc(Cl)cc2)nc(OCC#N)n1 the results were TAAR1 antagonist 58*, CHRM1 antagonist 9, M1 ag -5, TAAR1 agonist 8, CHRM1 PAM -7, TAAR1 nonsel count -2, TAAR1 antag conf 40, Ga16 nonsel ag 2 and TAAR1 ag counter 17.
COC(=O)c1ccccc1NC(=S)N(Cc1ccc2c(c1)OCO2)Cc1cc2cc(OC)ccc2[nH]c1=O was read as TAAR1 antagonist 53*, CHRM1 antagonist 9, M1 ag -6, TAAR1 agonist 3, CHRM1 PAM -7, TAAR1 nonsel count 15, TAAR1 antag conf 27, Ga16 nonsel ag 6 and TAAR1 ag counter 9.
For COc1ccc(CCNC(=O)CNC(=O)c2nn(-c3ccc(OC)c(OC)c3)c(=O)c3ccccc23)cc1OC the results were TAAR1 antagonist 53*, CHRM1 antagonist 9, M1 ag -5, TAAR1 agonist 17, CHRM1 PAM -6, TAAR1 nonsel count 33*, TAAR1 antag conf 51*, Ga16 nonsel ag 12* and TAAR1 ag counter 9.
For CN(C(=O)c1cccc(Nc2ccc(-c3ccc4c(c3)OCCO4)nn2)c1)C1CCCCC1 the results were TAAR1 antagonist 54*, CHRM1 antagonist 17, M1 ag -3, TAAR1 agonist 13, CHRM1 PAM -4, TAAR1 nonsel count 13, TAAR1 antag conf 31, Ga16 nonsel ag 5 and TAAR1 ag counter 15.
`CCN=C1NC(c2ccc(F)cc2)C(C(=O)OC)=C(C)N1Cc1ccccc1C(F)(F)F` (stereo unspecified) gave TAAR1 antagonist -9 and TAAR1 agonist 14.
For C[C@@H]1ON(C)[C@H]2C[C@H]3c4[nH]c5cccc(-c6ccccc6)c5c4CCN3C[C@@H]12 the results were TAAR1 antagonist -24 and TAAR1 agonist 2.
Screening O=C(Nc1ccc(-c2csc(Nc3ccccc3)n2)cc1)c1ccccc1 returned TAAR1 antagonist 74*, CHRM1 antagonist -1, M1 ag -4, TAAR1 agonist 6, CHRM1 PAM 0, TAAR1 nonsel count 26*, TAAR1 antag conf 53*, Ga16 nonsel ag 5 and TAAR1 ag counter 6.
`COc1ccc(/C=N/NC(=O)c2nc(-c3ccccc3)cc(-c3ccccc3)n2)cc1` gave TAAR1 antagonist 56*, CHRM1 antagonist 13, M1 ag -2, TAAR1 agonist 16, CHRM1 PAM 0, TAAR1 nonsel count 25*, TAAR1 antag conf 42, Ga16 nonsel ag 5 and TAAR1 ag counter 4.
Screening CCOC(=O)C1CSCCS(=O)(=O)N1Cc1ccccc1F (stereo unspecified) returned TAAR1 antagonist -8 and TAAR1 agonist 5.
For O=C(/C=C/c1ccccc1)Nc1ccc(N2CCCCC2)cc1 the results were TAAR1 antagonist 69*, CHRM1 antagonist -11, M1 ag -4, TAAR1 agonist 23, CHRM1 PAM 5, TAAR1 nonsel count 30*, TAAR1 antag conf 65*, Ga16 nonsel ag 28* and TAAR1 ag counter 61*.
Screening CCc1ccc(CN2CCC(n3nccc3NC(=O)C3CCCC3)CC2)cc1 returned TAAR1 antagonist -19, CHRM1 antagonist -8, M1 ag 0, TAAR1 agonist 7 and CHRM1 PAM 6.
`Nc1[nH]c(C(=O)c2ccc(Br)cc2)c(-c2ccccc2)c1C(=O)NCCc1c[nH]c2ccccc12` gave TAAR1 antagonist -38 and TAAR1 agonist 0.
`COc1ccccc1-c1c(C)c(C)nc(N)c1C#N` gave TAAR1 antagonist 0, CHRM1 antagonist -6, M1 ag -5, TAAR1 agonist 15 and CHRM1 PAM 5.

Bioassay records: PubChem, The Scripps Research Institute Molecular Screening Center
